# System: U2OS
# Test: Multiplex assay against U2OS
# Type: toxicity, cell-based
# Details: human
# Method in brief: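 Phenotypes for tubulin, mitochondrial mass and membrane permeability are expressed as per cents of healthy-nucleus cells. Cells were stained live at seeding with Hoechst33342, BioTracker Green Microtubule Cytoskeleton Dye, MitoTracker Red and Annexin V Alexa Fluor 680, then imaged after compound addition on a CQ1 microscope at 37°C and 5% CO2. Machine-learning gating in CellPathfinder separated Hoechst high-intensity objects from normal cells, divided normal cells by nuclear state (healthy, pyknosed, fragmented) and divided pyknosed cells into mitotic or apoptotic.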
# [1] = 12 h, 1 µM, compound concentration 1 uM, replicate 1
# [2] = 12 h, 1 µM, compound concentration 1 uM, replicate 2
# [3] = 12 h, 10 µM, compound concentration 10 uM, replicate 1
# [4] = 12 h, 10 µM, compound concentration 10 uM, replicate 2
# [5] = 24 h, 1 µM, compound concentration 1 uM, replicate 1
# [6] = 24 h, 1 µM, compound concentration 1 uM, replicate 2
# [7] = 24 h, 10 µM, compound concentration 10 uM, replicate 1
# [8] = 24 h, 10 µM, compound concentration 10 uM, replicate 2
# [9] = 48 h, 1 µM, compound concentration 1 uM, replicate 1
# [10] = 48 h, 1 µM, compound concentration 1 uM, replicate 2
# [11] = 48 h, 10 µM, compound concentration 10 uM, replicate 1
# [12] = 48 h, 10 µM, compound concentration 10 uM, replicate 2
structure (smiles),measurement,setting,value
S=C(NCCCc1c[nH]cn1)NCCCN(Cc1ccc(Cl)c(Cl)c1)c1ccc(Br)cn1,Population Apoptotic (%),[1],56%
same,Population Fragmented Nuclei (%),[1],9%
same,Population Healthy Nuclei (%),[1],76%
same,Population Hoechst High Intensity Objects (%),[1],9%
same,Population Membrane Permeable-Phenotype (%),[1],7%
same,Population Mitochondria Different-Phenotype (%),[1],31%
same,Population Mitotic Cells (%),[1],43%
same,Population Normal (%),[1],90%
same,Population Pyknosed Nuclei (%),[1],13%
same,Population Tubulin-Different-Phenotype (%),[1],32%
same,Total Cell Count,[1],193
same,Population Apoptotic (%),[2],0%
same,Population Fragmented Nuclei (%),[2],17%
same,Population Healthy Nuclei (%),[2],82%
same,Population Hoechst High Intensity Objects (%),[2],15%
same,Population Membrane Permeable-Phenotype (%),[2],8%
same,Population Mitochondria Different-Phenotype (%),[2],8%
same,Population Mitotic Cells (%),[2],0%
same,Population Normal (%),[2],84%
same,Population Pyknosed Nuclei (%),[2],0%
same,Population Tubulin-Different-Phenotype (%),[2],4%
same,Total Cell Count,[2],79
same,Population Apoptotic (%),[3],88%
same,Population Fragmented Nuclei (%),[3],47%
same,Population Healthy Nuclei (%),[3],4%
same,Population Hoechst High Intensity Objects (%),[3],15%
same,Population Mitotic Cells (%),[3],11%
same,Population Normal (%),[3],84%
same,Population Pyknosed Nuclei (%),[3],48%
same,Total Cell Count,[3],133
same,Population Apoptotic (%),[4],93%
same,Population Fragmented Nuclei (%),[4],25%
same,Population Healthy Nuclei (%),[4],2%
same,Population Hoechst High Intensity Objects (%),[4],11%
same,Population Membrane Permeable-Phenotype (%),[4],100%
same,Population Mitochondria Different-Phenotype (%),[4],100%
same,Population Mitotic Cells (%),[4],6%
same,Population Normal (%),[4],88%
same,Population Pyknosed Nuclei (%),[4],72%
same,Population Tubulin-Different-Phenotype (%),[4],100%
same,Total Cell Count,[4],33
same,Population Apoptotic (%),[5],66%
same,Population Fragmented Nuclei (%),[5],10%
same,Population Healthy Nuclei (%),[5],76%
same,Population Hoechst High Intensity Objects (%),[5],6%
same,Population Membrane Permeable-Phenotype (%),[5],6%
same,Population Mitochondria Different-Phenotype (%),[5],10%
same,Population Mitotic Cells (%),[5],33%
same,Population Normal (%),[5],93%
same,Population Pyknosed Nuclei (%),[5],12%
same,Population Tubulin-Different-Phenotype (%),[5],14%
same,Total Cell Count,[5],199
same,Population Apoptotic (%),[6],0%
same,Population Fragmented Nuclei (%),[6],19%
same,Population Healthy Nuclei (%),[6],80%
same,Population Hoechst High Intensity Objects (%),[6],8%
same,Population Membrane Permeable-Phenotype (%),[6],16%
same,Population Mitochondria Different-Phenotype (%),[6],8%
same,Population Mitotic Cells (%),[6],0%
same,Population Normal (%),[6],91%
same,Population Pyknosed Nuclei (%),[6],0%
same,Population Tubulin-Different-Phenotype (%),[6],20%
same,Total Cell Count,[6],79
same,Population Apoptotic (%),[7],97%
same,Population Fragmented Nuclei (%),[7],44%
same,Population Healthy Nuclei (%),[7],5%
same,Population Hoechst High Intensity Objects (%),[7],21%
same,Population Membrane Permeable-Phenotype (%),[7],100%
same,Population Mitochondria Different-Phenotype (%),[7],100%
same,Population Mitotic Cells (%),[7],2%
same,Population Normal (%),[7],78%
same,Population Pyknosed Nuclei (%),[7],49%
same,Population Tubulin-Different-Phenotype (%),[7],100%
same,Total Cell Count,[7],149
same,Population Apoptotic (%),[8],100%
same,Population Fragmented Nuclei (%),[8],12%
same,Population Healthy Nuclei (%),[8],24%
same,Population Hoechst High Intensity Objects (%),[8],25%
same,Population Membrane Permeable-Phenotype (%),[8],94%
same,Population Mitochondria Different-Phenotype (%),[8],88%
same,Population Mitotic Cells (%),[8],0%
same,Population Normal (%),[8],74%
same,Population Pyknosed Nuclei (%),[8],62%
same,Population Tubulin-Different-Phenotype (%),[8],88%
same,Total Cell Count,[8],34
same,Population Apoptotic (%),[9],28%
same,Population Fragmented Nuclei (%),[9],10%
same,Population Healthy Nuclei (%),[9],58%
same,Population Hoechst High Intensity Objects (%),[9],8%
same,Population Membrane Permeable-Phenotype (%),[9],6%
same,Population Mitochondria Different-Phenotype (%),[9],11%
same,Population Mitotic Cells (%),[9],72%
same,Population Normal (%),[9],91%
same,Population Pyknosed Nuclei (%),[9],30%
same,Population Tubulin-Different-Phenotype (%),[9],10%
same,Total Cell Count,[9],211
same,Population Apoptotic (%),[10],22%
same,Population Fragmented Nuclei (%),[10],21%
same,Population Healthy Nuclei (%),[10],54%
same,Population Hoechst High Intensity Objects (%),[10],13%
same,Population Membrane Permeable-Phenotype (%),[10],5%
same,Population Mitochondria Different-Phenotype (%),[10],10%
same,Population Mitotic Cells (%),[10],77%
same,Population Normal (%),[10],86%
same,Population Pyknosed Nuclei (%),[10],24%
same,Population Tubulin-Different-Phenotype (%),[10],15%
same,Total Cell Count,[10],76
same,Population Apoptotic (%),[11],92%
same,Population Fragmented Nuclei (%),[11],50%
same,Population Healthy Nuclei (%),[11],2%
same,Population Hoechst High Intensity Objects (%),[11],22%
same,Population Membrane Permeable-Phenotype (%),[11],50%
same,Population Mitochondria Different-Phenotype (%),[11],100%
same,Population Mitotic Cells (%),[11],7%
same,Population Normal (%),[11],77%
same,Population Pyknosed Nuclei (%),[11],46%
same,Population Tubulin-Different-Phenotype (%),[11],100%
same,Total Cell Count,[11],177
same,Population Apoptotic (%),[12],100%
same,Population Fragmented Nuclei (%),[12],31%
same,Population Healthy Nuclei (%),[12],41%
same,Population Hoechst High Intensity Objects (%),[12],30%
same,Population Membrane Permeable-Phenotype (%),[12],92%
same,Population Mitochondria Different-Phenotype (%),[12],89%
same,Population Mitotic Cells (%),[12],0%
same,Population Normal (%),[12],69%
same,Population Pyknosed Nuclei (%),[12],26%
same,Population Tubulin-Different-Phenotype (%),[12],92%
same,Total Cell Count,[12],43
